Published values pooled from the literature.
Protocols differ between the studies behind these lines.
CYP2B6: Cytochrome P450 2B6 (CYP2B6, Homo sapiens, UniProt P20813)
UGT1A6: UDP-glucuronosyltransferase 1A6 (UGT1A6, Homo sapiens, UniProt P19224)

OC(Cn1cncn1)(Cn1cncn1)c1ccc(F)cc1F — haemolysis (haemolysis; human; 1 µg/mL, 1 h): 3.39%
CCOP(=O)(OCC)[C@@H]1C[C@@H](n2cc(C(=O)OC)nn2)ON1C (relative stereo) — CC50 (HEL; cell growth or viability; 72 h): > 100 µM
CCOc1ccccc1C=NNc1nc(-c2ccc(F)cc2)cs1 — haemolysis (haemolysis; human; 50 µM, 30 min, pH 7.4): 16.8%
C[C@@H]1[C@H](O)[C@@H](C)/C=C/C=C/C=C/C=C/C=C/C=C/C=C/[C@H](O[C@@H]2O[C@H](C)[C@@H](O)[C@H](N)[C@@H]2O)C[C@@H]2O[C@](O)(C[C@@H](O)C[C@@H](O)[C@H](O)CC[C@@H](O)C[C@@H](O)CC(=O)O[C@H]1C)C[C@H](O)[C@H]2C(=O)O — haemolysis (haemolysis; human; 4 µg/mL, 1 h): 93.2%
CCCc1cn(CCN2CCN(C(=O)c3c(C)nc4cc(C)ccn34)CC2)nn1 — CC50 (HeLa; cell growth or viability, resazurin): > 100 µM
CCOP(=O)(OCC)[C@@H]1C[C@@H](n2cc(-c3ccccc3)nn2)ON1C (racemic) — CC50 (HeLa; cell growth or viability; 72 h): > 250 µM
COc1c(F)cccc1C=NNc1nc(-c2ccc(F)cc2)cs1 — haemolysis (haemolysis; human; 100 µM, 30 min, pH 7.4): 36.6%
Cc1nc2ccc(Cl)cn2c1C(=O)N1CCN(CCn2cc(-c3ccc(C(C)(C)C)cc3)nn2)CC1 — CC50 (HeLa; cell growth or viability, resazurin): > 100 µM
CCOP(=O)(OCC)[C@@H]1C[C@@H](n2cc(Cn3cc(C)c(=O)[nH]c3=O)nn2)ON1C (racemic) — CC50 (HeLa; cell growth or viability; 72 h): > 250 µM
Fc1ccc(-c2csc(NN=Cc3cccs3)n2)cc1 — haemolysis (haemolysis; human; 100 µM, 30 min, pH 7.4): 61.4%
Cc1ccn2c(C(=O)N3CCN(CCn4cc(C5CC5)nn4)CC3)c(C)nc2c1 — CC50 (HeLa; cell growth or viability, resazurin): > 100 µM
Oc1ccc(Cl)cc1C=NNc1nc(-c2ccc(F)cc2)cs1 — haemolysis (haemolysis; human; 100 µM, 30 min, pH 7.4): 52.5%
Cc1ccn2c(C(=O)N3CCN(Cc4cn(-c5ccc([N+](=O)[O-])cc5)nn4)CC3)c(C)nc2c1 — CC50 (HeLa; cell growth or viability, resazurin): > 100 µM
COc1ccc(S(=O)(=O)Nc2c(C(=O)Nc3c(C(=O)O)cc(OC)c(OC)c3OC)cc(OC)c(OC)c2OC)cc1 — IC50 (HeLa; cell growth or viability, XTT; 72 h): 95 µM
Fc1ccc(-c2csc(NN=Cc3ccc[nH]3)n2)cc1 — haemolysis (haemolysis; human; 50 µM, 30 min, pH 7.4): 26.3%
CCOP(=O)(OCC)[C@@H]1C[C@@H](n2cc(Cn3ccc(=O)[nH]c3=O)nn2)ON1C (racemic) — CC50 (HeLa; cell growth or viability; 72 h): ≥ 250 µM
Cc1cccc(F)c1N1CCC(N2Cc3cn(CC(C)(F)F)nc3N(Cc3ccccc3C(F)(F)F)C2=O)CC1 — IC50 (CYP2B6; enzyme activity, inhibitor; human, liver microsomes): > 10 µM
C[C@H](O)c1cc(C(=O)N[C@@H](C)Cn2ccc(-c3ccc(C#N)c(Cl)c3)n2)n[nH]1 — IC50 (UGT1A6; enzyme activity, inhibitor; human, liver microsomes): > 100 µM
CCc1cc(/C(C)=N/OCc2ccc(C3CCCCC3)c(C(F)(F)F)c2)ccc1CN1CC(C(=O)O)C1 — inhibition (CYP2B6; enzyme activity, inhibitor; human, liver microsomes; 100 µM, 20 min): 21%
CC(=O)c1cc(C(=O)N[C@@H](C)Cn2ccc(-c3ccc(C#N)c(Cl)c3)n2)[nH]n1 — IC50 (UGT1A6; enzyme activity, inhibitor; human, liver microsomes): > 50 µM
Fc1ccc(-c2csc(NN=Cc3ccc(C(F)(F)F)cc3)n2)cc1 — haemolysis (haemolysis; human; 100 µM, 30 min, pH 7.4): 41%
Cc1nc2ccc(Cl)cn2c1C(=O)N1CCN(Cc2cn(-c3ccc(C(F)(F)F)cc3)nn2)CC1 — CC50 (HeLa; cell growth or viability, resazurin): > 100 µM
Fc1ccc(-c2csc(NN=Cc3ccccc3C(F)(F)F)n2)cc1 — haemolysis (haemolysis; human; 10 µM, 30 min, pH 7.4): 4.43%
Cc1ccn2c(C(=O)N3CCN(Cc4cn(-c5cccc([N+](=O)[O-])c5)nn4)CC3)c(C)nc2c1 — CC50 (HeLa; cell growth or viability, resazurin): > 100 µM
Fc1ccc(-c2csc(NN=Cc3cccc(C(F)(F)F)c3)n2)cc1 — haemolysis (haemolysis; human; 50 µM, 30 min, pH 7.4): 30.7%
CCCc1cn(CCN2CCN(C(=O)c3c(C)nc4ccc(Cl)cn34)CC2)nn1 — CC50 (HeLa; cell growth or viability, resazurin): > 100 µM
CCOP(=O)(OCC)[C@@H]1C[C@H](n2cc(Cn3ccc(NC(C)=O)nc3=O)nn2)ON1C (racemic) — CC50 (HEL; cell growth or viability; 72 h): > 100 µM
COc1cccc(-n2cc(CN3CCN(C(=O)c4c(C)nc5cc(C)ccn45)CC3)nn2)c1 — CC50 (HeLa; cell growth or viability, resazurin): > 100 µM
Cc1ccc(C(=O)N2CCOC[C@H]2Cc2cccc(-n3nccn3)c2)c(-n2nccn2)c1 — inhibition (CYP2B6; enzyme activity, inhibitor; human, liver microsomes; 100 µM): 44%
